Experimental data: ChEMBL document CHEMBL1949515, “Regioselective synthesis and antimicrobial activities of some novel aryloxyacetic acid derivatives” (2012)
In brackets after ≈: the same amount, converted by molar mass. Activity calls are given as the source filed them. No cut-off for these calls is given here.

Key:
Format in all cases: functional
Staphylococcus aureus = assay: Antibacterial activity against Staphylococcus aureus ATCC 29213 after 24 hrs by agar well diffusion method
Summary of the method: (§1)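 Agar well diffusion on nutrient agar seeded with bacterial suspension at 1 × 10⁸ CFU/mL. Wells received compound solution from a stock of 100 mg per mL DMSO. Plates incubated 24 h at 37 °C. Read-out is inhibition zone diameter (mm), done in triplicate and averaged.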

Bacillus subtilis [1] = assay: Antibacterial activity against Bacillus subtilis ATCC 6633 after 24 hrs by agar well diffusion method; summary of the method: as §1
Priestia megaterium [2] = assay: Antibacterial activity against Bacillus megaterium after 24 hrs by agar well diffusion method; summary of the method: as §1
Micrococcus luteus [3] = assay: Antibacterial activity against Sarcina lutea after 24 hrs by agar well diffusion method; summary of the method: as §1
Klebsiella pneumoniae [4] = assay: Antibacterial activity against Klebsiella pneumoniae ATCC 13883 after 24 hrs by agar well diffusion method; summary of the method: as §1
Pseudomonas aeruginosa = assay: Antibacterial activity against Pseudomonas aeruginosa ATCC 27953 after 24 hrs by agar well diffusion method; summary of the method: as §1
Escherichia coli [5] = assay: Antibacterial activity against Escherichia coli ATCC 25922 after 24 hrs by agar well diffusion method; summary of the method: as §1
Mycolicibacterium phlei = assay: Antibacterial activity against Mycobacterium phlei after 24 hrs by agar well diffusion method; summary of the method: as §1
Saccharomyces cerevisiae [6] = assay: Antifungal activity against Saccharomyces cerevisiae after 48 hrs by agar well diffusion method
Summary of the method: (§2)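 Fungal agar well diffusion on Sabouraud dextrose agar seeded at 1 × 10⁶ CFU/mL. Wells received compound solution from a 100 mg per mL DMSO stock. Incubation 48 h at 28 °C. Inhibition zone diameter (mm) measured in triplicate and averaged.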

Candida albicans [7] = assay: Antifungal activity against Candida albicans NRRL Y-477 after 48 hrs by agar well diffusion method; summary of the method: as §2
Bacillus subtilis [8] = assay: Antibacterial activity against Bacillus subtilis ATCC 6633 after 24 hrs by two fold serial dilution method; conditions: ATCC 6633, 24 h
Summary of the method: (§3)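 MIC determined by two-fold serial dilution in the appropriate nutrient broth, only for compounds that gave sizeable inhibition zones in the well diffusion screen. Final concentrations stepped down by halves from 66 (66, 33, 16.5 …).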

Priestia megaterium [9] = assay: Antibacterial activity against Bacillus megaterium after 24 hrs by two fold serial dilution method; summary of the method: as §3
Klebsiella pneumoniae [10] = assay: Antibacterial activity against Klebsiella pneumoniae ATCC 13883 after 24 hrs by two fold serial dilution method; conditions: ATCC 13883, 24 h; summary of the method: as §3
Saccharomyces cerevisiae [11] = assay: Antifungal activity against Saccharomyces cerevisiae by two fold serial dilution method; summary of the method: as §3
Candida albicans [12] = assay: Antifungal activity against Candida albicans NRRL Y-477 by two fold serial dilution method; summary of the method: as §3
Escherichia coli [13] = assay: Antibacterial activity against Escherichia coli ATCC 25922 after 24 hrs by two fold serial dilution method; conditions: ATCC 25922, 24 h; summary of the method: as §3
Micrococcus luteus [14] = assay: Antibacterial activity against Sarcina lutea after 24 hrs by two fold serial dilution method; summary of the method: as §3

Structure (SMILES) | MIC (Bacillus subtilis [8]) [µg/mL] | MIC (Priestia megaterium [9]) [µg/mL] | MIC (Klebsiella pneumoniae [10]) [µg/mL] | MIC (Saccharomyces cerevisiae [11]) [µg/mL] | MIC (Candida albicans [12]) [µg/mL] | MIC (Escherichia coli [13]) [µg/mL] | MIC (Micrococcus luteus [14]) [µg/mL] | diameter of the inhibition zone (DIZ) (Staphylococcus aureus) | diameter of the inhibition zone (DIZ) (Bacillus subtilis [1]) | diameter of the inhibition zone (DIZ) (Priestia megaterium [2]) | diameter of the inhibition zone (DIZ) (Micrococcus luteus [3]) | diameter of the inhibition zone (DIZ) (Klebsiella pneumoniae [4]) [mm] | diameter of the inhibition zone (DIZ) (Pseudomonas aeruginosa) | diameter of the inhibition zone (DIZ) (Escherichia coli [5]) | diameter of the inhibition zone (DIZ) (Mycolicibacterium phlei) | diameter of the inhibition zone (DIZ) (Saccharomyces cerevisiae [6]) [mm] | diameter of the inhibition zone (DIZ) (Candida albicans [7])
CC(=N/NC(=O)COc1ccc2ccccc2c1)/C(Cl)=N\Nc1ccc(Cl)cc1 |  |  | 16.5 (≈ 38.4 µM) | 16.5 (≈ 38.4 µM) | 33 (≈ 76.9 µM) | 16.5 (≈ 38.4 µM) |  | inactive | inactive | inactive | inactive | 24 | inactive | 21 mm | 16 mm | 26 | 20 mm
CC(=N/NC(=O)COc1ccc(Cl)cc1Cl)/C(=N\Nc1ccc(Br)cc1)Sc1ccccc1 | 66 (≈ 117 µM) | 16.5 (≈ 29.1 µM) | 66 (≈ 117 µM) | 33 (≈ 58.3 µM) | 66 (≈ 117 µM) |  | 16.5 (≈ 29.1 µM) | inactive | 18 mm | 20 mm | 20 mm | 18 | inactive | inactive | inactive | 23 | 20 mm
CC(=N/NC(=O)COc1ccc(Cl)cc1Cl)/C(Cl)=N\Nc1ccc(Br)cc1 | 66 (≈ 134 µM) | 16.5 (≈ 33.5 µM) | 33 (≈ 67 µM) | 8.25 (≈ 16.7 µM) | 33 (≈ 67 µM) |  |  | inactive | 18 mm | 22 mm | inactive | 20 | inactive | inactive | inactive | 27 | 21 mm
CC(=N/NC(=O)COc1ccc(Cl)cc1Cl)/C(=N\Nc1ccc(Cl)cc1)Sc1ccccc1 |  |  | 16.5 (≈ 31.6 µM) | 4.12 (≈ 7.9 µM) |  |  |  | inactive | inactive | inactive | inactive | 24 | inactive | inactive | 13 mm | 28 | inactive
CC(=N/NC(=O)COc1ccc2ccccc2c1)/C(Cl)=N\Nc1ccc(Br)cc1 | 66 (≈ 139 µM) | 16.5 (≈ 34.8 µM) | 33 (≈ 69.7 µM) | 16.5 (≈ 34.8 µM) | 33 (≈ 69.7 µM) |  |  | inactive | 18 mm | 21 mm | inactive | 21 | inactive | inactive | inactive | 24 | 21 mm

Continued by falling MIC (Klebsiella pneumoniae [10]), values first:

MIC (Bacillus subtilis [8]) [µg/mL] | MIC (Priestia megaterium [9]) [µg/mL] | MIC (Klebsiella pneumoniae [10]) [µg/mL] | MIC (Saccharomyces cerevisiae [11]) [µg/mL] | MIC (Candida albicans [12]) [µg/mL] | MIC (Escherichia coli [13]) [µg/mL] | MIC (Micrococcus luteus [14]) [µg/mL] | Structure (SMILES) | diameter of the inhibition zone (DIZ) (Staphylococcus aureus) | diameter of the inhibition zone (DIZ) (Bacillus subtilis [1]) | diameter of the inhibition zone (DIZ) (Priestia megaterium [2]) | diameter of the inhibition zone (DIZ) (Micrococcus luteus [3]) | diameter of the inhibition zone (DIZ) (Klebsiella pneumoniae [4]) [mm] | diameter of the inhibition zone (DIZ) (Pseudomonas aeruginosa) | diameter of the inhibition zone (DIZ) (Escherichia coli [5]) | diameter of the inhibition zone (DIZ) (Mycolicibacterium phlei) | diameter of the inhibition zone (DIZ) (Saccharomyces cerevisiae [6]) [mm] | diameter of the inhibition zone (DIZ) (Candida albicans [7])
66 (≈ 185 µM) | 8.25 (≈ 23.1 µM) | 33 (≈ 92.6 µM) | 16.5 (≈ 46.3 µM) | 66 (≈ 185 µM) |  |  | O=C(COc1ccc2ccccc2c1)NNCC(=O)Nc1nccs1 | inactive | 18 mm | 22 mm | inactive | 23 | inactive | inactive | inactive | 22 | 20 mm
66 (≈ 110 µM) | 16.5 (≈ 27.5 µM) | 33 (≈ 54.9 µM) | 16.5 (≈ 27.5 µM) | 66 (≈ 110 µM) |  |  | O=C(COc1ccc2ccccc2c1)NN/C=C(\NNC(=O)COc1ccc2ccccc2c1)c1cc2ccccc2oc1=O | inactive | 18 mm | 20 mm | inactive | 21 | inactive | inactive | inactive | 21 | 20 mm
66 (≈ 147 µM) | 16.5 (≈ 36.8 µM) | 33 (≈ 73.6 µM) | 16.5 (≈ 36.8 µM) | 66 (≈ 147 µM) |  |  | CC(=N/NC(=O)COc1ccc(Cl)cc1Cl)/C(Cl)=N\Nc1ccc(Cl)cc1 | inactive | 18 mm | 20 mm | inactive | 21 | inactive | inactive | 15 mm | 24 | 18 mm
